From PubChem
RanGTP-Imp inh – inhibitors of RanGTP-importin-beta interaction, primary screen, biochemical, FRET, CFP-Ran, YFP-importin-beta, homogeneous | Ran GTPase (GTP-bound) - importin-beta complex | 300,000 compounds, 1.1% hits | cell-free CFP-Ran/YFP-importin-beta FRET ratio | inhibition, % (test concentration not listed) | AID 2216, 2009;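 active means more than half of the replicate wells show a fall in the fluorescence ratio signal beyond about 16%, limit read from the data, passing the limit was not always enough; inconclusive means exactly half of the replicate wells pass the set limit; inactive means fewer than half of replicates pass the limit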
Hck-Nef inh – inhibitors of Nef-activated human Hck kinase, primary screen, biochemical, Z-Lyte FRET, 384-well, Hck-YEEI | Recombinant Hck-YEEI plus Nef, Z-Lyte FRET kinase assay | inhibition, % at 20 µM | 220,000 compounds, 0.68% hits | AID 463187, 2010;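 active means Hck-Nef kinase inhibition above about 50%, limit read from the data; inactive means inhibition below that limit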
Runt-CBFb FRET – inhibitors of RUNX1 Runt–CBFb binding, primary screen, biochemical, FRET, Cerulean-Runt, Venus-CBFb, uHTS; Cerulean-Runt/Venus-CBFb FRET ratio 530/480, 1 h; 220,000 compounds, 0.46% hits; inhibition, % at 20 µM;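 active means inhibition over about 50% at 20 µM in the single-dose screen, limit read from the data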
Target sequence (Q01196 whole entry, looked up): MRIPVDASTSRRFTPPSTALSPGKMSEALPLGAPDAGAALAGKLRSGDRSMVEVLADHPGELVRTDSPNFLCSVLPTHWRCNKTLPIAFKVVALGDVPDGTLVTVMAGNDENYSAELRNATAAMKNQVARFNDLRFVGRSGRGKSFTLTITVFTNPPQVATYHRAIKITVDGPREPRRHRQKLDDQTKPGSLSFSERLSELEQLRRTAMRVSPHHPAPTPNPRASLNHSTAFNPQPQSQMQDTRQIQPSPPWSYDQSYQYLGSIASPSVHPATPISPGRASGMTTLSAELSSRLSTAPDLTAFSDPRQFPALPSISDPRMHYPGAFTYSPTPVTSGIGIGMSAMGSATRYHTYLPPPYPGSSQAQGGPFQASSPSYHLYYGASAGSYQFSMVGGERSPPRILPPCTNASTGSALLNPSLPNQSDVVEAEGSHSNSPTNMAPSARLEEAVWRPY
Target sequence (Q13951 whole entry, looked up): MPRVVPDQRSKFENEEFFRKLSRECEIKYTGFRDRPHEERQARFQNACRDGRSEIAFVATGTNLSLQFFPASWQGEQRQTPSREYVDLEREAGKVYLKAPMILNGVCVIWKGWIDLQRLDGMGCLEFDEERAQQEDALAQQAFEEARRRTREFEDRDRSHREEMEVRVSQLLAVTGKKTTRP
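Measured by: fluorescence energy transfer, 422 nm excitation, 530/480 nm emission; Assay system: Cerulean-Runt domain; Medium: Tris pH 7.5 buffer with BSA; Measure: loss of energy transfer signal; Controls: 5 µM unlabeled CBFb as full-inhibition high control; Incubation: protein complex preformed 1 h, compound exposure 1 h, room temperature, dark.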
Runt-SMMHC FRET – inhibitors of RUNX1 Runt–CBFb-SMMHC binding, primary screen, biochemical, FRET, Cerulean-Runt, Venus-CBFb-SMMHC, uHTS; Runt-related transcription factor 1 (Homo sapiens) + Core-binding factor subunit beta …; Cerulean-Runt/Venus-CBFb-SMMHC FRET ratio 530/480, 1 h; inhibition, % at 20 µM; 220,000 compounds, 0.74% hits;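 active means mean inhibition across duplicate retests at 20 µM reaching about 50%, limit read from the data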;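 further: inhibitors lower the FRET ratio by blocking Runt binding to CBFb-SMMHC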
Hck-Nef confirm – retest of Hck:Nef kinase inhibitor hits, confirmation, biochemical, Z-Lyte FRET, 384-well, p-Tyr peptide counterscreen; AID 463188, 2010; 1,300 compounds, 28% hits; calls only at 10 µM; shares compounds with Hck-Nef inh; Recombinant Hck-YEEI:Nef, Z-Lyte FRET kinase assay;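 active means average inhibition of at least 50%, with Z-scores no higher than 3 in both the phospho-tyrosine peptide and fluorescence counterscreens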
Hits are given with their value; – = inactive; ? = inconclusive; · = no result given; + = active, no number. A selection: hits, their analogues and other compounds. The true share with any hit is near 1.8%.

SMILES	RanGTP-Imp inh	Hck-Nef inh	Runt-CBFb FRET	Runt-SMMHC FRET	Hck-Nef confirm
COC1C=CC(CNC(=O)c2cc3c(=O)n4cccc(C)c4nc3n2C)(OC)O1 (stereo unspecified)	–	73.8	–	–	–
O=C(CSc1nc(-c2ccc(F)cc2)nc2c1Cc1ccccc1O2)Nc1ccc(C(=O)O)cc1	·	145.5	–	–	+
COC(=O)c1sc(NC(=O)/C=C/c2ccc(C)cc2)nc1C	–	–	–	–	·
O=C(NN=C(Cc1ccccc1)Cc1ccccc1)c1ccccc1F	?	–	–	–	·
Cc1c(-n2c(O)c(C3=c4ccccc4=NC3=O)sc2=S)c(=O)n(-c2ccccc2)n1C	–	100.0	–	–	+
O=C(Nc1ccc(S(=O)(=O)Nc2nccs2)cc1)c1cc(-c2ccccn2)nc2ccccc12	–	51.3	–	–	–
CCN1/C(=C2/SC(=S)N(NC(C)=O)C2=O)Sc2ccc(Cl)cc21	33.4	·	·	·	·
NS(=O)(=O)c1ccc(N2N=C(c3ccc(Br)cc3)CC2c2ccc(F)cc2)cc1 (stereo unspecified)	23.1	116.6	–	–	–
N#C/C(=C\c1coc2ccc(O)cc2c1=O)C(=O)Nc1nc2ccccc2s1	–	63.7	–	–	–
O=C(c1cnn(C(=O)c2cccc(S(=O)(=O)N3CCOCC3)c2)c1)c1ccccc1O	–	128.8	–	–	+
O=C(C/C=N\OCc1ccc([N+](=O)[O-])cc1)Nc1ccc(Br)cc1	–	–	–	–	·
CCOc1ccc(/C(C)=N\NC(=O)Cc2ccccc2)cc1	–	·	·	·	·
O=C1NN(c2ccc(Cl)cc2)C(=O)/C1=C\c1ccc(-c2cccc(C(=O)O)c2)o1	·	53.2	–	–	–
Cn1cnc2c(N/N=C/c3cccs3)ncnc21	?	68.3	–	–	+
O=C(NNC(=O)C1[C@H]2CCCC[C@@H]12)c1ccc(=O)oc1 (stereo partly specified)	–	–	–	82	·
Oc1ccc(/C=N/NC(=S)Nc2cccnc2)c(O)c1O	–	100.0	–	–	+
O=c1cc(C(F)(F)F)[nH]c2ccccc12	–	50.5	–	–	–
O=C(Nc1ccc2c(c1)OCCO2)c1cc(-c2ccccn2)nc2ccc(Br)cc12	–	78.1	–	–	–
O=C(Nc1cccc(-c2nc3ccccc3[nH]2)c1)c1cccc(NC(=O)c2ccco2)c1	–	74	–	–	+
COc1ccc(N(C(C)C(=O)Nc2cccnc2)S(C)(=O)=O)cc1 (stereo unspecified)	–	–	–	–	·
COC(=O)c1oc2c(c1C)C(=O)CC(C)(C)C2	–	–	–	–	·
Nc1c(C(=O)NCCN2CCOCC2)c2nc3ccccc3nc2n1-c1cccc(F)c1	78.0	–	70.9	60.9	·
CC1=C(C(=O)Nc2cccc(C(=O)NC3CCCC(C)C3C)c2)SCCO1 (stereo unspecified)	–	·	·	·	·
O=c1[nH]c(Nc2ccccc2)cc2cc(Br)ccc12	83	·	·	·	·
Cc1cccc(-c2cc(C(=O)Nc3ccc4c(c3)OCCO4)c3ccccc3n2)c1	–	–	–	–	·
SMILES	RanGTP-Imp inh	Hck-Nef inh	Runt-CBFb FRET	Runt-SMMHC FRET	Hck-Nef confirm
O=S(=O)(NCC(c1ccc2c(c1)OCO2)N1CCOCC1)c1ccc(Br)cc1 (stereo unspecified)	–	·	·	·	·
COc1ccccc1NC(=O)CCN1C(=O)c2ccccc2C1=O	–	·	·	·	·
Cc1cccn2c(=O)c3cc(C(=O)NCC4CCCO4)n(C)c3nc12 (stereo unspecified)	·	–	·	·	·
O=C(CN1CC[n+]2c(-c3cccs3)csc21)c1ccc(-c2ccccc2)cc1	–	143	–	–	+
Cn1c(-c2ccccc2)cc(=O)c2ccccc21	–	–	–	–	·
CC(C)C[C@H](CO)Nc1nc(Nc2cccc(Cl)c2)c2ncn(C(C)C)c2n1	–	105.8	–	–	+
COc1cc(S(=O)(=O)Nc2ccc(C)cc2)ccc1N=Cc1c(C)c(C#N)c(=O)n(C)c1O	–	–	–	–	·
COc1ccc(/C=N/NC(=O)c2cc(C(C)(C)C)[nH]n2)cc1COc1ccc(F)cc1F	51.3	58.2	–	–	–
COCc1cc(C)nc(N/N=C/c2ccc(-c3ccc(Cl)cc3[N+](=O)[O-])o2)c1C#N	–	171.0	–	–	+
O=C(N=Nc1c(O)[nH]c2ccc(Br)cc12)c1cc(-c2cccs2)nc2ccccc12	–	163	–	–	–
COCCn1c(-c2ccc(SC)cc2)nc2c1c(=O)[nH]c(=O)n2CC(C)C	–	·	·	·	·
COc1ccc(NC(=O)CN(C)C(=O)C23CC4CC(CC(C4)C2)C3)cc1	–	·	·	·	·
N[C@@H](CO)c1nnc([C@H](CCC(=O)O)NC(=O)C2CCNCC2)o1	–	–	–	–	·
CCOc1ccc(NC(=S)N(CCc2c(C)[nH]c3ccccc23)Cc2ccco2)cc1	–	–	–	–	·
CCN(Cc1ccccc1)c1ccc(/C=C(\C#N)c2ccccn2)cc1	–	–	–	–	·
COc1cccc(-c2cn3nc(C)c(C)nc3n2)c1	?	–	–	–	·
Cn1cccc1/C=C1\SC(=Nc2cccc(O)c2)NC1=O	–	85	–	–	+
Cc1ccc(C(=O)NC(=S)Nc2ccc(-c3ccc(CO)o3)cc2)cc1	?	61	–	–	–
CCc1sc(/C=C(/C#N)C(N)=S)cc1[N+](=O)[O-]	·	63.2	–	–	–
Oc1cc2c(cc1C(c1ccc(Br)cc1)N1CCCC1)OCO2 (stereo unspecified)	·	73.2	–	–	–
O=C(O)c1ccc(N/N=C/c2ccc(OC(=O)c3cccc(Cl)c3)cc2)cc1	–	56.1	–	–	+
Cc1cccc(-n2c(SCc3ccc(C#N)cc3)nnc2-c2c[nH]c3ccccc23)c1	–	–	–	–	·
N#C/C(=C\c1coc2ccccc2c1=O)C(N)=S	–	–	–	–	·
CSCCC(NC(=O)c1ccccc1Cl)C(=O)NC1CCN(Cc2ccccc2)CC1 (stereo unspecified)	–	·	·	·	·
CCOc1ccc(C(=O)Nc2ccc(-c3nc4ccccc4[nH]3)cc2)cc1[N+](=O)[O-]	–	78	–	–	+
CCn1nc(C)c(NC(=O)/C=C/c2ccc(OC)c(COc3ccc(Cl)cc3Br)c2)c1C	–	98.7	–	–	–
CCOc1ccccc1C(=O)Nc1ccc2nc(N3CCN(c4ncccn4)CC3)cc(C)c2c1	·	63.8	·	·	+
N=C1S/C(=C\c2ccc(-c3cccc(Cl)c3)o2)C(=O)N1c1nccs1	–	50.8	–	–	–
